Screening results deposited in PubChem by several laboratories.
CASP6 VEID inh: caspase-6 (human) enzyme inhibition; P55212; purified caspase-6, Z-VEID-R110 cleavage fluorescence; inhibition, % at 12.5 µM; 0.53% of 350,000 active;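 active = mean inhibition across replicates at least about 35%, with every replicate also reaching that limit, limit read from the data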
Target sequence (P55212 24-179 limits assumed): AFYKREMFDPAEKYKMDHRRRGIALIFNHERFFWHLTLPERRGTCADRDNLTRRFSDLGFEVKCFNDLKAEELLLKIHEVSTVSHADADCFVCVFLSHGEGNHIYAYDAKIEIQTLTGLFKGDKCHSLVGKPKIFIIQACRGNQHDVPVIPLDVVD
Target sequence (P55212 194-293 limits assumed): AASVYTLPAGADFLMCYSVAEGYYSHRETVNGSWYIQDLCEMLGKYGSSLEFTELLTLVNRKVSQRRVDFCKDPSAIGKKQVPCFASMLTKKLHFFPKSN
LEDGF integ inh: blocks HIV-1 LEDGF/p75-dependent DNA integration; TR-FRET IN-LEDGF/p75 DNA integration, Eu/Cy5; inhibition, % at 3.7 µM; 0.64% of 370,000 active;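 active = inhibition above the screen-wide mean plus 3 SD, cut at about 13% in these data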;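 note: signal is the Cy5 over europium emission ratio at 671 and 618 nm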
MBD2 DNA inh: MBD2-methylated oligo binding inhibition. Q9UBB5. TR-FRET, MBD2 binding to methylated oligonucleotide. inhibition, % at 4.4 µM. 0.31% of 370,000 active. AID 686964; in the data active = inhibition above about 13%
NSD2 HMT inh: NSD2 (human) methyltransferase inhibition; 0.54% of 310,000 active; inhibition, % at 12.5 µM; NSD2 peptide methylation, AlphaScreen, 120 min; O96028; in the data active = inhibition above about 50%
TDP2 absorb: blocks human TDP2 phosphodiesterase activity. O95551. recombinant TDP2, T5PNP hydrolysis, p-nitrophenol absorbance 415 nm. inhibition, % at 12.8 µM. 0.34% of 370,000 active. AID 720702;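 active = inhibition above the mean of all tested compounds plus 3 SD, set per campaign, cut at about 25% in these data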
Target sequence (O95551 whole entry, looked up): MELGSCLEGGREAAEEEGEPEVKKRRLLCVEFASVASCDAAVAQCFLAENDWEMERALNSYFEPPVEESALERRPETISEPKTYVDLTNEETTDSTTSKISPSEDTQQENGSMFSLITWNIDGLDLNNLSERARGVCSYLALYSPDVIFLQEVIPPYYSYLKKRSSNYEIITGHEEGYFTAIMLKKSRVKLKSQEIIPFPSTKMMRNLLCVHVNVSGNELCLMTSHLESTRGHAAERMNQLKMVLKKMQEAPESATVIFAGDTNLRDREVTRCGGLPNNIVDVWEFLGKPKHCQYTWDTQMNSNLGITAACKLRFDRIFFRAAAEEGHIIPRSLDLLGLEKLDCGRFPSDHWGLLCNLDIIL
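Incubation: 2 h at 37 °C; Test system: recombinant human TDP2; Quantity: enzyme 120 nM; Read-out basis: percent inhibition; Medium: 50 mM Tris-HCl pH 7.5 with Mg2+, KCl, DTT, BSA; Repeats: single replicate; Compound: 12.8 µM single point, 1% DMSO; Signal: epi absorbance; Reagent: 5 mM T5PNP chromogenic substrate; Benchmarks: no-enzyme high, DMSO-plus-enzyme low.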
UHRF1 binding: blocks human UHRF1 binding to methylated DNA; inhibition, % at 4.4 µM; 0.75% of 370,000 active; UHRF1 binding to methylated oligo, TR-FRET; Q96T88; AID 687016; in the data active = inhibition above about 21%;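 note: UHRF1 SRA domain binding a hemimethylated CpG hairpin DNA probe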
AlphaScreen art: interferes with AlphaScreen signal, flagging NSD2 false positives; AlphaScreen artifact counterscreen, preloaded methylated H4 peptide; AC35, µM (highest dose often 10 µM); 9.4% of 1,500 active; AID 1053174; shares compounds with NSD2 HMT inh; call rule not given here
A number is an active result; – = inactive; · = no result shown. Only some compounds are listed: those with a hit (about 1.9% of all), similar ones and a draw of the others.

SMILES	CASP6 VEID inh	LEDGF integ inh	MBD2 DNA inh	NSD2 HMT inh	TDP2 absorb	UHRF1 binding	AlphaScreen art
C[C@@H]1CN([C@@H](C)CO)C(=O)c2cc(C#Cc3ccccc3F)cnc2O[C@@H]1CN(C)C(=O)Cc1ccncc1	–	·	·	·	·	·	·
O=C(CNC(=O)Cn1cnc2sc3c(c2c1=O)CCCC3)NCc1ccccn1	–	–	–	·	–	–	·
O=c1[nH]n2c(=O)c3c([nH]c2c1N=Nc1cccc(C(F)(F)F)c1)CCCC3	·	–	–	125.3	–	–	–
CCCC/C=C1/[C@H](c2ccccc2)N(C)C2=N[C@H](c3ccccc3)CC(=O)N21	·	–	–	·	–	–	·
COc1ccc(NC(=O)Nc2ccc3c(c2)CC(=O)N([C@@H](C)CO)C[C@@H](C)[C@H](CN(C)Cc2ccccc2)O3)cc1	–	·	·	·	·	·	·
Cc1nn(CC(=O)Nc2nnc(C(C)C)s2)c(=O)c2ccccc12	–	–	–	59	–	–	–
C=CCSc1nnc(-c2ccc(Cl)cc2Cl)o1	·	–	–	68	–	–	–
CCC(=O)N1CCN(c2ccc(Cl)cc2NC(=O)c2ccc(Br)o2)CC1	·	–	–	119	–	–	–
CNC[C@@H]1Oc2ccc(NC(=O)C3CC3)cc2CC(=O)N([C@@H](C)CO)C[C@H]1C	–	·	·	·	·	·	·
COc1ccc(-n2ncc3c(NCCCn4ccnc4)ncnc32)cc1	–	–	–	121	–	–	–
CC(=O)c1cc(O)c2ccccc2c1O	38	–	–	79	42	–	–
C/C=C/c1ccc2c(c1)O[C@H](CN(C)C(=O)c1ccccc1F)[C@H](C)CN([C@@H](C)CO)S2(=O)=O	–	·	·	·	·	·	·
Cc1ccc(-n2nc(C(=O)NCc3ccc(C)o3)c3c4ccccc4n(C)c3c2=O)cc1	·	–	–	53	–	–	–
CC(C)COCc1ccc(O)c2ncccc12	–	–	–	–	–	–	·
Cc1cc2ccccn2c1C(=O)c1ccc([N+](=O)[O-])o1	–	–	–	61.2	–	–	–
Cn1[nH]c2c(c1=O)[C@H](c1ccc(F)cc1)O[C@H](CCc1ccccc1)C2	–	–	–	·	–	–	·
Cn1ncc(Cl)c1C(=O)Nc1cc(C(F)(F)F)ccc1F	·	–	–	127.4	–	–	–
Cc1oc(-c2cccs2)nc1CN1CCN(C2CCCC2)C(CCO)C1 (configuration not stated)	–	–	–	52	–	–	–
CC(OC(=O)/C=C/c1ccco1)C(=O)Nc1cccc([N+](=O)[O-])c1 (configuration not stated)	–	–	–	–	–	–	·
CCN(CC)CCC(=O)c1ccc(F)cc1	–	–	–	59	–	–	–
CCCN1[C@@H]2Cn3c(ccc(/C=C/c4ccccc4)c3=O)[C@H]1[C@@H](C(=O)NCC)[C@@H]2CO	–	·	·	·	·	·	·
O=C(N/N=C/c1cc2c(cc1[N+](=O)[O-])OCO2)c1ccccn1	–	–	–	53	–	–	–
NS(=O)(=O)c1ccc(N/N=C/c2ccncc2)cc1	–	–	–	128	–	–	–
Cn1ncc(N=Cc2ccccc2O)c1C(=O)Nc1ccccc1	·	–	–	–	–	–	·
CC(C)n1c(NCc2nc3ccccc3n2C)nc2ccccc21	·	–	–	120	–	–	–
SMILES	CASP6 VEID inh	LEDGF integ inh	MBD2 DNA inh	NSD2 HMT inh	TDP2 absorb	UHRF1 binding	AlphaScreen art
Cc1ccccc1N1CC(C(=O)Nc2ccc(S(=O)(=O)N3CCOCC3)cc2)CC1=O (configuration not stated)	–	–	–	85.0	–	–	–
O=C(Nc1cc(S(=O)(=O)Nc2ccccc2F)ccc1Cl)c1ccc(F)cc1F	–	–	–	89	–	–	–
C/C=C/c1cnc2c(c1)C(=O)N([C@H](C)CO)C[C@@H](C)[C@H](CN(C)C(=O)Nc1ccc(F)cc1)O2	–	·	·	·	·	·	·
O=C(N[C@H]1CC[C@@H](CCn2cc(-c3cccnc3)nn2)O[C@H]1CO)c1ccccc1F	–	·	·	·	·	·	·
C[C@@H](NC(=O)C[C@@H]1C=C[C@H](NC(=O)C2CC2)[C@H](CO)O1)c1ccccc1	–	·	·	·	·	·	·
COc1ccc(C2CCc3cc4c(cc3C2=NOC(C)=O)OCO4)cc1OC (configuration not stated)	–	–	–	58	–	–	–
O=C(C[C@@H]1C=C[C@@H](NC(=O)c2ccc(F)cc2)[C@@H](CO)O1)NCCc1ccccc1	–	·	·	·	·	·	·
O=C(Nc1ccc2c(c1)CCCN2C(=O)c1cccs1)c1ccccc1	–	–	–	–	–	–	·
COCc1cc(=O)[nH]c(Nc2nc3ccccc3o2)n1	·	–	–	–	–	–	·
Cc1ccc(CSc2nnc(Nc3ccc(C)cc3)s2)cc1	–	–	–	126.6	–	–	–
COCCOC(=O)C1=C(C)NC(C)=C(C(=O)OC(C)C)C1c1cccc([N+](=O)[O-])c1 (configuration not stated)	·	–	–	74.6	–	–	–
COc1ccc(S(=O)(=O)N(C)C[C@@H]2OCCCC[C@@H](C)Oc3ccc(NS(=O)(=O)c4cn(C)cn4)cc3C(=O)N([C@@H](C)CO)C[C@H]2C)cc1	–	·	·	·	·	·	·
CN1CCN(c2ccc(NC(=O)c3ccc(-c4ccc(Br)cc4)o3)cc2)CC1	–	–	–	–	–	–	·
O=Cc1ccc(OC(=O)C2CC(=O)N(c3ccc(F)cc3)C2)cc1 (configuration not stated)	·	–	–	124.5	–	–	–
CNCCOc1ccccc1-c1ccccc1	·	–	–	76	–	–	–
CC1=NN(c2cccc(F)c2)C(=O)/C1=C/c1ccc(N(C)C)cc1	–	–	–	–	–	–	·
CO[C@@H]1CN(C)C(=O)c2cc(NC(=O)C3CCOCC3)ccc2OC[C@@H](C)N(CC2CCCCC2)C[C@H]1C	–	·	·	·	·	·	·
O=C(C[C@@H]1CC[C@H]2[C@@H](COC[C@H](O)CN2C(=O)c2ccccn2)O1)N1CCN(c2ccccc2)CC1	–	·	·	·	·	·	·
O=C(C[C@H]1C=C[C@H](NC(=O)Cc2ccccn2)[C@H](CO)O1)NCCc1ccncc1	–	·	·	·	·	·	·
CCN(CC)C(=O)c1cc([N+](=O)[O-])cc2c1-c1ccc([N+](=O)[O-])cc1C2=C(C#N)C#N	–	–	–	87	–	–	–
CCCn1c(C)nc2c(c1=O)c1nc3ccccc3nc1n2-c1ccccc1	–	–	–	53.5	–	–	–
Cn1c(COc2ccc(Cl)cc2)nnc1SCC(=O)NC1CCCCC1	·	–	–	51	–	–	–
Cn1c(SCc2c(Cl)cccc2Cl)nnc1-c1ccc2nonc2c1	–	–	–	–	–	–	·
O=C(O)c1ccc(CSc2n[nH]c(-c3ccco3)n2)cc1	·	–	–	108	–	–	–
